Measurements published in ChEMBL document CHEMBL1275449, “Potent in vitro antifungal activities of naturally occurring acetylenic acids” (Antimicrob Agents Chemother, 2008).
Values after ≈ are worked out from the molar mass of the structure shown. Active and inactive are the calls of the source. The rule behind the calls is not given here.

What was measured:
[1] = test system: Trichophyton mentagrophytes; experiment: Antifungal activity against Trichophyton mentagrophytes ATCC 9533 by CLSI method; format: functional, organism-based
In short: (§1)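 Growth scraped from 1- to 6-week-old potato dextrose slants and filtered through Miracloth. Diluted in 5% Alamar blue-RPMI 1640 (MOPS pH 7.0) to 2.7 × 10⁴ CFU/ml. Eleven twofold dilutions in duplicate. Fluorescence at 544 nm excitation/590 nm emission read before and after 35°C, 5 days. IC50 fitted from percent growth. MIC taken as no detectable growth; MFC from clear or blue wells plated on PD agar.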

[2] = test system: Vero; experiment: Cytotoxicity against African green monkey Vero cells up to 32 uM by neutral red method; format: cell-based; settings: chlorocebus sabaeus
In short: (§2)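 Neutral red uptake cytotoxicity, top concentration 32 μM.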

[3] = test system: Candida parapsilosis; experiment: Antifungal activity against Candida parapsilosis ATCC 22019 at 178.3 uM after 48 hrs by CLSI method; format: functional, organism-based
In short: (§3)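 Yeast suspensions made from 3-5 colonies off 24-72 h SD agar plates in saline. They were diluted by OD630 standard curve in RPMI 1640 (0.2% dextrose, 0.03% glutamine, 0.165 M MOPS, pH 7.0) to 1.5 × 10³ CFU/ml. Twofold dilutions (11 concentrations, 20% DMSO-saline) run in duplicate. OD530 read before and after 35°C, 48 h. Line values are top test concentrations; no-growth endpoints give MIC/MFC.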

[4] = test system: Candida albicans; experiment: Antifungal activity against Candida albicans ATCC 200955 after 48 hrs by CLSI method; format: functional, organism-based; settings: ATCC 200955, 48 h
In short: (§4)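 CLSI broth microdilution. Colonies from 24–72 h SD agar suspended in saline and sized by OD630 standard curve. Inoculum 1.5 × 10³ CFU/ml (final) in RPMI 1640 (0.2% dextrose, 0.03% glutamine, 0.165 M MOPS, pH 7.0). Twofold dilutions (11 levels) from 20% DMSO-saline, in duplicate. 35°C for 48 h, OD530 read before and after. IC50 fitted from % growth. MIC: no detectable growth. MFC: subculture onto SD agar.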

[5] = test system: Candida albicans; experiment: Antifungal activity against Candida albicans ATCC 90028 after 48 hrs by CLSI method; format: functional, organism-based; settings: ATCC 90028, 48 h; in short: as §4
[6] = test system: LLC-PK1; experiment: Cytotoxicity against pig LLC-PK1 cells up to 32 uM by neutral red method; format: cell-based, Sus scrofa; in short: as §2
[7] = test system: SK-OV-3; experiment: Cytotoxicity against human SKOV3 cells up to 32 uM by neutral red method; format: cell-based; in short: as §2
[8] = test system: Candida albicans; experiment: Antifungal activity against Candida albicans ATCC 32354 at 178.3 uM after 48 hrs by CLSI method; format: functional, organism-based
In short: (§5)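 Candida inocula came from 24–72-h SD agar colonies suspended in saline. They were diluted by OD630 standard curve into RPMI 1640 (0.2% dextrose, 0.03% glutamine, 0.165 M MOPS, pH 7.0) to 1.5 × 10³ CFU/ml. Compounds were run as 11 twofold dilutions in 20% DMSO-saline, in duplicate, at 35°C for 48 h, with OD530 read before and after. Percent growth at the top concentration, IC50, MIC, and MFC (SD agar plating) were derived.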

[9] = test system: Trichophyton rubrum; experiment: Antifungal activity against Trichophyton rubrum ATCC MYA-4438 by CLSI method; format: functional, organism-based; in short: as §1
[10] = test system: Candida albicans; experiment: Antifungal activity against Fluconazole resistant Candida albicans clinical isolate 17 after 48 hrs by CLSI method; format: functional, organism-based; in short: as §4
[11] = test system: Trichophyton rubrum; experiment: Antifungal activity against Trichophyton rubrum ATCC MYA-4438 at 178.3 uM after 5 days by CLSI method; format: functional, organism-based
[12] = test system: Aspergillus niger; experiment: Antifungal activity against Aspergillus niger ATCC 16404 at 178.3 uM after 48 hrs by CLSI method; format: functional, organism-based
[13] = test system: Pichia kudriavzevii; experiment: Antifungal activity against Candida krusei ATCC 6258 after 48 hrs by CLSI method; format: functional, organism-based; settings: ATCC 6258, 48 h; in short: as §5
[14] = test system: Candida tropicalis; experiment: Antifungal activity against Candida tropicalis ATCC 750 after 48 hrs by CLSI method; format: functional, organism-based; settings: ATCC 750, 48 h; in short: as §3
[15] = test system: Nakaseomyces glabratus; experiment: Antifungal activity against Candida glabrata ATCC 90030 at 178.3 uM after 48 hrs by CLSI method; format: functional, organism-based; in short: as §5
[16] = test system: Cryptococcus neoformans; experiment: Antifungal activity against Cryptococcus neoformans ATCC 90113 at 178.3 uM after 72 hrs by CLSI method; format: functional, organism-based
In short: (§6)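 SD broth replaced RPMI because growth in RPMI was poor; other CLSI conditions were kept. Inoculum was 1.5 × 10³ CFU/ml from colonies on SD agar, checked by plating. Twofold serial dilutions (11 concentrations) in 20% DMSO-saline were tested in duplicate. OD530 was read before and after incubation at 35°C for 72 h. Percent growth gave IC50; the MIC is the lowest concentration with no detectable growth.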

[17] = test system: Candida albicans; experiment: Antifungal activity against Fluconazole resistant Candida albicans clinical isolate 1 after 48 hrs by CLSI method; format: functional, organism-based; in short: as §4
[18] = test system: Cryptococcus neoformans; experiment: Antifungal activity against Cryptococcus neoformans ATCC 66031 at 178.3 uM after 72 hrs by CLSI method; format: functional, organism-based; in short: as §6
[19] = test system: BT-549; experiment: Cytotoxicity against human BT549 cells up to 32 uM by neutral red method; format: cell-based; in short: as §2
[20] = test system: Trichophyton rubrum; experiment: Antifungal activity against Trichophyton rubrum ATCC 10218 by CLSI method; format: functional, organism-based; in short: as §1
[21] = test system: Candida albicans; experiment: Antifungal activity against Candida albicans ATCC 14053 after 48 hrs by CLSI method; format: functional, organism-based; settings: ATCC 14053, 48 h; in short: as §4
[22] = test system: Aspergillus fumigatus; experiment: Antifungal activity against Aspergillus fumigatus ATCC 204305 after 48 h by CLSI method; settings: ATCC 204305, 48 h
[23] = test system: Candida albicans; experiment: Antifungal activity against Candida albicans ATCC 200955 at 178.3 uM after 48 hrs by CLSI method; format: functional, organism-based; in short: as §5
[24] = test system: Cryptococcus neoformans; experiment: Antifungal activity against Cryptococcus neoformans ATCC 66031 after 72 hrs by CLSI method; format: functional, organism-based; settings: ATCC 66031, 72 h; in short: as §6
[25] = test system: Mus musculus; experiment: Toxicity in mouse up to 34 umol/kg/day, ip for 3 days; format: organism-based; settings: in vivo, 72 h
[26] = test system: Trichophyton mentagrophytes; experiment: Antifungal activity against Trichophyton mentagrophytes ATCC MYA-4439 by CLSI method; format: functional, organism-based; in short: as §1
[27] = test system: SK-MEL; experiment: Cytotoxicity against human SK-MEL cells up to 32 uM by neutral red method; format: cell-based; in short: as §2
[28] = test system: Candida albicans; experiment: Antifungal activity against Candida albicans ATCC 60193 after 48 hrs by CLSI method; format: functional, organism-based; settings: ATCC 60193, 48 h; in short: as §4
[29] = test system: Candida albicans; experiment: Antifungal activity against Fluconazole resistant Candida albicans isolate 17 at 178.3 uM after 48 hrs by CLSI method; format: functional, organism-based
In short: (§7)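 Candida in CLSI broth microdilution. Saline colony suspension set to 1.5 × 10³ CFU/ml (final) in MOPS-buffered RPMI 1640, pH 7.0. Test agent given as twofold serial dilutions in 20% DMSO-saline, duplicate wells. 35°C for 48 h. Growth read as OD530 before and after incubation. Percent inhibition scored at the highest test concentration.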

[30] = test system: Aspergillus flavus; experiment: Antifungal activity against Aspergillus flavus ATCC 204304 at 178.3 uM after 48 hrs by CLSI method; format: functional, organism-based
[31] = test system: Candida albicans; experiment: Antifungal activity against Candida albicans ATCC 60193 at 178.3 uM after 48 hrs by CLSI method; format: functional, organism-based; in short: as §5
[32] = test system: Candida albicans; experiment: Antifungal activity against Fluconazole resistant Candida albicans isolate 1 at 178.3 uM after 48 hrs by CLSI method; format: functional, organism-based; in short: as §7
[33] = test system: Aspergillus fumigatus; experiment: Antifungal activity against Aspergillus fumigatus ATCC 204305 at 178.3 uM after 48 hrs by CLSI method; format: functional, organism-based
[34] = test system: KB; experiment: Cytotoxicity against human KB cells up to 32 uM by neutral red method; format: cell-based; in short: as §2
[35] = test system: Candida albicans; experiment: Antifungal activity against Candida albicans ATCC 32354 after 48 hrs by CLSI method; format: functional, organism-based; settings: ATCC 32354, 48 h; in short: as §4
[36] = test system: Aspergillus fumigatus; experiment: Antifungal activity against Aspergillus fumigatus ATCC 90906 at 178.3 uM after 48 hrs by CLSI method; format: functional, organism-based
[37] = test system: Candida tropicalis; experiment: Antifungal activity against Candida tropicalis ATCC 750 at 178.3 uM after 48 hrs by CLSI method; format: functional, organism-based; in short: as §3

`CCCCCCCCCCCC#CCCCCC(=O)O` [6-OCTADECYNOIC ACID] was tested, and the IC50 [1] was 1300 nM, the MFC [1] was 2.8 µM (≈ 0.785 µg/mL) and the MIC [1] was 2.1 µM (≈ 0.589 µg/mL). For the same compound, the Activity [2] was “Non-toxic”, the Activity [3] was “inactive” and the IC50 [4] was 1900 nM. For the same compound, the MIC [4] was 11.1 µM (≈ 3.11 µg/mL), the IC50 [5] was 2000 nM and the MFC [5] was 11.1 µM (≈ 3.11 µg/mL). The MIC [5] was 2.8 µM (≈ 0.785 µg/mL), the Activity [6] was “Non-toxic” and the Activity [7] was “Non-toxic”. For the same compound, the Activity [8] was “inactive”, the IC50 [9] was 1800 nM and the MIC [9] was 5.6 µM (≈ 1.57 µg/mL). For the same compound, the IC50 [10] was 3600 nM, the MIC [10] was 16.7 µM (≈ 4.68 µg/mL) and the Activity [11] was “inactive”. The Activity [12] was “inactive”, the IC50 [13] was 3400 nM and the MIC [13] was 5.6 µM (≈ 1.57 µg/mL). The IC50 [14] was 6300 nM, the MIC [14] was 111 µM (≈ 31.2 µg/mL) and the Activity [15] was “inactive”. For the same compound, the Activity [16] was “inactive”, the IC50 [17] was 4200 nM and the MIC [17] was 13.9 µM (≈ 3.9 µg/mL). For the same compound, the Activity [18] was “inactive”, the Activity [19] was “Non-toxic” and the IC50 [20] was 2700 nM. It also gave an MFC [20] of 11.1 µM (≈ 3.11 µg/mL), an MIC [20] of 5.6 µM (≈ 1.57 µg/mL) and an IC50 [21] of 1000 nM. The MFC [21] was 5.6 µM (≈ 1.57 µg/mL), the MIC [21] was 2.8 µM (≈ 0.785 µg/mL) and the IC50 [22] was 18700 nM. The MIC [22] was 178 µM (≈ 50 µg/mL), the Activity [23] was “inactive” and the IC50 [24] was 1400 nM. The Activity [25] was “Non-toxic”, the IC50 [26] was 1200 nM and the MFC [26] was 2.8 µM (≈ 0.785 µg/mL). For the same compound, the MIC [26] was 2.8 µM (≈ 0.785 µg/mL), the Activity [27] was “Non-toxic” and the IC50 [28] was 3000 nM. The MIC [28] was 5.6 µM (≈ 1.57 µg/mL), the Activity [29] was “inactive” and the Activity [30] was “inactive”. For the same compound, the Activity [31] was “inactive”, the Activity [32] was “inactive” and the Activity [33] was “inactive”. For the same compound, the Activity [34] was “Non-toxic”, the IC50 [35] was 4000 nM and the MIC [35] was 27.9 µM (≈ 7.82 µg/mL). For the same compound, the Activity [36] was “inactive” and the Activity [37] was “inactive”.
